Data set [1] in a line: folding enthalpy; higher = less favourable; fluorescence melt of hairpins on a sequencing array, two-state fit. Particulars: sodium 0.088 M. The method, boiled down: (§1)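 Folding enthalpy and melting temperature were estimated with bootstrapped two-state fits and combined across four replicates by inverse-variance weighting, with fitted temperatures raised by 9.35 °C to match UV melts. The data were Cy3 fluorescence of library hairpins, with annealed Cy3 and quencher oligos, on a sequenced MiSeq flow cell in 50 mM Na-HEPES pH 8.0, 25 mM NaCl, imaged in 2.5 °C steps up to 60 °C and normalised to pre-quench Cy3 and control constructs.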

Data set [2] can be described thus: melting temperature; fluorescence melt of hairpins on a sequencing array, two-state fit, raised by 9.35 °C to match UV melts. The note with it: sodium 0.088 M. The method, boiled down:
as §1

Folding enthalpy and Tm data for 36 sequences are collected here from the array DNA melting data of Ke et al. (doi:10.1101/2024.01.08.574731).

On to CGTCTCGGAAACGATACG (((.(((....))).))), for which the folding enthalpy in data set [1] was -38 kcal/mol. In addition, the Tm in data set [2] amounted to 42.9 °C.
For CGTCTGAAAAGACG (((((....))))) the same measures were -29.4 kcal/mol and 55.2 °C.
On to CGTGCCGGAAACGGGACG (((.(((....))).))), for which the folding enthalpy in data set [1] was -37.6 kcal/mol. Further, in data set [2], the Tm was 62.9 °C.
For CGTGCGGAAACGCAGACG ((((((....)))..))) the same measures were -15.7 kcal/mol and 47.4 °C.
As for CGTGCGGAAACGCCCACG ((((((....)))..))), in data set [1], the folding enthalpy was -22.4 kcal/mol. The Tm in data set [2] was 38.2 °C.
For CGTGCGGAAACGCGCACG ((((((....)))..))) the same measures were -34.2 kcal/mol and 64 °C.
For CGTGCGGAAACGCGGACG ((((((....)))..))), the folding enthalpy in data set [1] was -19.2 kcal/mol. Also, the Tm in data set [2] stood at 47 °C.
As for CGTGCTCGGAAACGAACG (((..(((....)))))), the folding enthalpy in data set [1] is -5.98 kcal/mol. Further, in data set [2], the Tm is 21.2 °C.
For CGTGGTCGGAAACGAACG (((..(((....)))))) the same measures were -16.3 kcal/mol and 30.5 °C.
For CGTGTACGGAAACGTACG (((..(((....)))))) the same measures were -8.98 kcal/mol and 46 °C.
On to CGTGTCCGGAAACGGACG (((..(((....)))))), for which the folding enthalpy in data set [1] is -7.66 kcal/mol. Besides, the Tm in data set [2] was 48.1 °C.
Consider CGTGTCGGAAACGATACG (((.(((....))).))), for which, in data set [1], the folding enthalpy is -39.1 kcal/mol. Also, the Tm in data set [2] worked out at 53.2 °C.
For the sequence CGTGTGCGGAAACGCACG (((..(((....)))))), the folding enthalpy in data set [1] is -6.54 kcal/mol. Besides, the Tm in data set [2] was found to be 54.5 °C.
Take CGTTACGGAAACGTCACG (((.(((....))).))): the folding enthalpy in data set [1] was -23.6 kcal/mol. Also, in data set [2], the Tm is 44.5 °C.
With CGTTCGGAAACGAACACG ((((((....)))..))), in data set [1], the folding enthalpy was -11.5 kcal/mol. Besides, in data set [2], the Tm turned out to be 39.1 °C.
With CGTTCGGAAACGACTACG ((((((....)))..))), in data set [1], the folding enthalpy is -12.6 kcal/mol. Moreover, the Tm in data set [2] came to 29 °C.
CGTTCGGAAACGATACG ((((((....))).))): the folding enthalpy in data set [1] is -27.1 kcal/mol. In addition, the Tm in data set [2] stood at 42.1 °C.
For the sequence CGTTCGGAAACGATTACG ((((((....)))..))), the folding enthalpy in data set [1] was -18.1 kcal/mol. Besides, the Tm in data set [2] was found to be 35.7 °C.
Regarding CGTTGACGGAAACGTACG (((..(((....)))))), in data set [1], the folding enthalpy was -18.8 kcal/mol. Further, the Tm in data set [2] stood at 43.2 °C.
As for CTAACTGAAAAGTTAG ((((((....)))))), the folding enthalpy in data set [1] was -23.3 kcal/mol. Also, in data set [2], the Tm was determined as 45.9 °C.
Regarding CTAGAGAAATCTAG (((((....))))), the folding enthalpy in data set [1] is -7.95 kcal/mol. The Tm in data set [2] came to 26.2 °C.
CTCGGGAAACCGAG (((((....))))): the folding enthalpy in data set [1] is -23.9 kcal/mol. In addition, in data set [2], the Tm was found to be 56.1 °C.
As for CTCTCGAAAGAGAG (((((....))))), the folding enthalpy in data set [1] was -21.5 kcal/mol. Also, the Tm in data set [2] amounted to 53.3 °C.
For CTTAGGAAACTAAG (((((....))))) the same measures were -11.4 kcal/mol and 33.4 °C.
CTTCAGAAATGAAG (((((....))))): the folding enthalpy in data set [1] was -11.5 kcal/mol. Moreover, the Tm in data set [2] was determined as 36 °C.
CTTCGGAAACGAAG (((((....))))): the folding enthalpy in data set [1] is -20.9 kcal/mol. For the same sequence, in data set [2], the Tm was 50.3 °C.
As for CTTGGGAAACCAAG (((((....))))), the folding enthalpy in data set [1] is -22.4 kcal/mol. Further, the Tm in data set [2] is 45.9 °C.
GAAAAAACGAAAGTTTTC (((..(((....)))))): in data set [1], the folding enthalpy is -13.4 kcal/mol. In addition, the Tm in data set [2] came to 30.9 °C.
As for GAAAAACGAAAGTTTTC (((.(((....)))))), the folding enthalpy in data set [1] was -15.7 kcal/mol. In addition, the Tm in data set [2] amounted to 36.9 °C.
For the sequence GAAAACGAAAGTTCTTC ((((((....))).))), the folding enthalpy in data set [1] was -17.8 kcal/mol. Moreover, the Tm in data set [2] amounted to 36.1 °C.
Take GAAAACGAAAGTTCTTTC ((((((....)))..))): the folding enthalpy in data set [1] was -15.9 kcal/mol. The Tm in data set [2] amounted to 28.9 °C.
Take GAAAAGCGAAAGCTCTTC (((.(((....))).))): in data set [1], the folding enthalpy is -15.4 kcal/mol. For the same sequence, the Tm in data set [2] turned out to be 36.5 °C.
On to GAAAAGGAAACTTTTC ((((((....)))))), for which the folding enthalpy in data set [1] was -25.2 kcal/mol. Besides, the Tm in data set [2] stood at 39.7 °C.
With GAAAAGGGAAACCTTTTC (((((((....))))))), the folding enthalpy in data set [1] is -38.8 kcal/mol. Moreover, in data set [2], the Tm is 50.6 °C.
In the case of GAAACACCGAAAGGTTTC (((..(((....)))))), the folding enthalpy in data set [1] was -17.4 kcal/mol. Besides, the Tm in data set [2] worked out at 31.9 °C.
Take GAAACACGAAAGTGTTC (((.(((....)))))): in data set [1], the folding enthalpy was -12.7 kcal/mol. Further, the Tm in data set [2] was found to be 44 °C.
